According to ChEMBL document CHEMBL1938282 (J Med Chem, 2011):

Assays:
[1] = target: T1, Amine oxidase [flavin-containing] A (Bos taurus, UniProt P21398); assay: Inhibition of bovine brain MAOA using kynuramine as a substrate after 30 mins by spectrofluorometric method
T1 sequence (P21398 whole entry): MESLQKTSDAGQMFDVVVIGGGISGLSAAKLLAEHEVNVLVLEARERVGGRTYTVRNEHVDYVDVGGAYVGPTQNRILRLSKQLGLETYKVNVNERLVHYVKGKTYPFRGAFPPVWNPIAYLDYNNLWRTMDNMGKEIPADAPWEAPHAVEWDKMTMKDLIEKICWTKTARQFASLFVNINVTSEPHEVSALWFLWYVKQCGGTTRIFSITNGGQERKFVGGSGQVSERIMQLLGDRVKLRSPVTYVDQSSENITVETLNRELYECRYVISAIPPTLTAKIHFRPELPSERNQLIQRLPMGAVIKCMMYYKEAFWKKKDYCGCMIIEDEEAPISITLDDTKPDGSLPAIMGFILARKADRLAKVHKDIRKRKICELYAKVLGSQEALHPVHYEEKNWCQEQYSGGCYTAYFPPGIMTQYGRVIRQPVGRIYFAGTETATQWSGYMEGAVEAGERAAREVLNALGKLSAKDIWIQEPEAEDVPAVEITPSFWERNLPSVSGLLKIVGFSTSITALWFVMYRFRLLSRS
Procedure, shortened: (§1)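 Mitochondria isolated from beef brain were pretreated for 30 min at 38 °C with 1 μM L-deprenyl to isolate MAO-A, or with 1 μM clorgyline to isolate MAO-B. Compounds in DMSO were preincubated for 30 min at 38 °C in potassium phosphate buffer at pH 7.4. Kynuramine was then added at four concentrations (5 μM–0.1 mM final) for 30 min.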

Bos taurus = species: Bos taurus; assay: Selectivity index, ratio of Ki for bovine MAOB to Ki for bovine MAOA
Procedure, shortened: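 Selectivity was calculated as Ki(MAO-B)/Ki(MAO-A). Each Ki came from a Dixon plot of kynuramine deamination by beef brain mitochondria, with 1 μM clorgyline present for MAO-B or 1 μM L-deprenyl for MAO-A, read fluorimetrically.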

[2] = target: T2, Amine oxidase [flavin-containing] B (Bos taurus, UniProt P56560); assay: Inhibition of bovine brain MAOB using kynuramine as a substrate after 30 mins by spectrofluorometric method; procedure, shortened: as §1
T2 sequence (P56560 whole entry): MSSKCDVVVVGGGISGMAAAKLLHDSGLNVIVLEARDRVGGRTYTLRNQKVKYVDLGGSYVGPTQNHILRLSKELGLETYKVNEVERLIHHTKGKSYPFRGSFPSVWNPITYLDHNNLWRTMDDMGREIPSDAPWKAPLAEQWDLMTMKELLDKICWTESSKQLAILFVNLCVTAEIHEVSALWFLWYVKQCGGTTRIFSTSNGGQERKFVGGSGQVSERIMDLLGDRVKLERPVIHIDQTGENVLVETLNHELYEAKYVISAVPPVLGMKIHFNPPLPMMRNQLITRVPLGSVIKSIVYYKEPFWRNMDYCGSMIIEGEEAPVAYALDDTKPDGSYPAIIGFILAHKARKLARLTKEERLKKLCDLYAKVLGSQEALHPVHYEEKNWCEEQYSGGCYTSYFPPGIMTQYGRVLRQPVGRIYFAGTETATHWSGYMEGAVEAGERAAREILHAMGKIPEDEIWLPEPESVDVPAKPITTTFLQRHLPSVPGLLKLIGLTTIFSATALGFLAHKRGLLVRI

Row | Ki [1] | Ratio Ki (Bos taurus) | Ki [2] | SMILES
1 | 100 nM | 20 | 2000 nM | C=CCn1ccc(N2C[C@H](CNC)OC2=O)c1
2 | 1 nM | 200000 | 200000 nM | C=CCn1ccc(N2C[C@H](COC)OC2=O)c1
3 | 130 nM | 192 | 25000 nM | CCn1ccc(N2C[C@H](CN)OC2=O)c1
4 | 2.5 nM | 88 | 220 nM | COC[C@H]1CN(c2ccc(OCC[C@@H](O)C(F)(F)F)cc2)C(=O)O1 [BEFLOXATONE]
5 | 300 nM | 567 | 170000 nM | COC[C@H]1CN(c2ccn(C)c2)C(=O)O1
6 | 1000 nM | > 10 | > 10000 nM | Cn1ccc(N2C[C@H](CO)OC2=O)c1
7 | 80 nM | 225 | 18000 nM | CCn1ccc(N2C[C@H](CNC)OC2=O)c1
8 | 3 nM | 100 | 300 nM | CCn1ccc(N2C[C@H](CO)OC2=O)c1
9 | 0.8 nM | 25000 | 20000 nM | CCn1ccc(N2C[C@H](CN=[N+]=[N-])OC2=O)c1
10 | 7 nM | > 14300 | > 100000 nM | CNC[C@H]1CN(c2ccn(C)c2)C(=O)O1
11 | 4 nM | 25000 | 100000 nM | C=CCn1ccc(N2C[C@H](CN=[N+]=[N-])OC2=O)c1
12 | 0.6 nM | 2170 | 1300 nM | CCn1ccc(N2C[C@H](COC)OC2=O)c1
13 | 350 nM | 1790 | 625000 nM | C=CCn1ccc(N2C[C@H](CO)OC2=O)c1
14 | 10 nM | 18000 | 180000 nM | Cn1ccc(N2C[C@H](CN)OC2=O)c1
15 | 200 nM | 1800 | 360000 nM | Cn1ccc(N2C[C@H](CN=[N+]=[N-])OC2=O)c1
16 | 700 nM | 11 | 8000 nM | C=CCn1ccc(N2C[C@H](CN)OC2=O)c1
